# Screening data deposited in PubChem by several laboratories.
# FID counter: compounds displacing fluorescent DNA intercalator, primary screen, artefact control for HCV NS3 helicase inhibitor project, biochemical, FID fluorescence | inhibition, % at 7.9 µM | actives 0.17% (n = 290,000) | AID 1845, 2009 | DNA fluorescent intercalator displacement; in the data active means inhibition above about 37%;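 further: 0% = vehicle and 100% = reference compound; higher means more ethidium bromide displaced from hairpin DNA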
# MEKK2 WT-MEK5: modulators of MEK5 binding to wildtype MEKK2, primary screen, biochemical, multiplex bead flow cytometry, Alexa488-MEK5 | Alexa488-MEK5 binding to MEKK2 WT; actives lie on both sides | binding response (% of control), % at 10 µM | Mitogen-activated protein kinase kinase kinase 2 (Homo sapiens), Q9Y2U5 | actives 1.1% (n = 290,000); in the data active means binding response below about 67% or above about 130%; inconclusive means no clear call, values can overlap the other calls; inactive means in between
# T cruzi repl: inhibitors of intracellular T. cruzi growth, primary screen, luminescence, NIH3T3 host cells; inhibition, % (concentration not given with the values); T. cruzi beta-gal in NIH3T3, 90 h; actives 1.4% (n = 300,000);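 active means mean inhibition across valid replicates above about 55%, limit read from the data; inconclusive means mean below that limit but half or more replicates reach it; inactive means mean below it, under half of replicates reach it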;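 further: signal also drops with host cell toxicity which is not excluded here; 0% = plate median of DMSO wells and 100% = zero luminescence signal; higher percent means less beta-gal luminescence so fewer parasites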
#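 Material: NIH/3T3 host cells with β-galactosidase reporter T. cruzi; Input: 5,000 host fibroblasts per well; Medium: DMEM, 2% fetal bovine serum; Compound: 50 nL DMSO compound solution per well; Schedule: 3 h host attachment, then at least 90 h co-culture; Detection: luminescent β-galactosidase signal after 60 min lysis.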
# MEKK3 PB1 HTS: modulators of MEKK3-MEK5 PB1 binding, primary screen, biochemical, wildtype MEKK3, multiplex bead flow cytometry, Alexa488-MEK5. bead-based flow cytometry, Alexa488-MEK5 binding to MEKK3; actives lie on both sides; 0 = blocked by unlabeled MEK5, 100 = vehicle. binding response (% of control), % at 10 µM. actives 1.4% (n = 290,000). AID 1529, 2009;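 active means binding response more than 3 SD above or below the average of its plate-row segment, actives on both sides; inconclusive means wells at one plate position flagged as instrument error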;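 further: Alexa488 bead fluorescence after subtracting the streptavidin-only scavenger bead signal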
# Target sequence (Q99759 whole entry, looked up): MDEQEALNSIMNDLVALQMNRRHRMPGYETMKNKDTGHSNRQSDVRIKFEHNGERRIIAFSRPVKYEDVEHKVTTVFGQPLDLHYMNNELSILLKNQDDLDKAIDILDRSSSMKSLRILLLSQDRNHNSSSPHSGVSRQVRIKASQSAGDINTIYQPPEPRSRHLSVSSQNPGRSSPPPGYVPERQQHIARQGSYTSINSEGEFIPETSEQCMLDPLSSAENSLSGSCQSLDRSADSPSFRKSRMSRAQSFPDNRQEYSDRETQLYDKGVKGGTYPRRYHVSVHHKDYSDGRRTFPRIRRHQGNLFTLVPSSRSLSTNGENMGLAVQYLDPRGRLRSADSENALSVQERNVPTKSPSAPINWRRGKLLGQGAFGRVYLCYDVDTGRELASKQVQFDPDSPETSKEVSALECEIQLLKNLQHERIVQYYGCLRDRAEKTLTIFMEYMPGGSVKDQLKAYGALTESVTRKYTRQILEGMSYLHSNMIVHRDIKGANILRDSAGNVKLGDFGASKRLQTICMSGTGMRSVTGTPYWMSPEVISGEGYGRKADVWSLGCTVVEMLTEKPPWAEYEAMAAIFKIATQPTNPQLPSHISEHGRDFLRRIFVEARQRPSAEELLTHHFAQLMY
# MEKK2 mut-MEK5: MEK5 binding signal on mutant MEKK2 PB1, primary screen, biochemical, multiplex bead flow cytometry, Alexa488-MEK5; Alexa488-MEK5 binding to MEKK2 mutant; percent response, % at 10 µM; actives 0.35% (n = 290,000); AID 1530, 2009; in the data active means percent response above about 24%, passing the limit was not always enough
# HCV NS3 hel inh: inhibitors of HCV NS3 helicase, primary screen, biochemical, Cy5 molecular beacon fluorescence; Hepatitis C virus NS3 helicase; NS3 helicase DNA unwinding; inhibition, % at 10.9 µM; actives 0.56% (n = 290,000);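 active means inhibition above the mean of all tested compounds plus 3 SD, set per campaign, cut at about 35% in these data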;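 further: 0% = DMSO wells and 100% = thioflavine S control wells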
#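 Material: hepatitis C virus NS3 helicase domain fragment enzyme; measured by: Cy5 fluorescence, 0 and 60 min reads; control set: DMSO and thioflavine S; incubation: 60 min unwinding reaction at 25 °C after ATP addition; read-out basis: % inhibition from 60/0 min fluorescence ratio, DMSO 0%, thioflavine S 100%; repeats: singlicate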
# Starred values were filed as active, the others as inactive; ? = inconclusive; / = no result shown. Rows were chosen to be rich in hits. Some 4.1% of all compounds tested hit in one or more screens of this group.
SMILES,FID counter,MEKK2 WT-MEK5,T cruzi repl,MEKK3 PB1 HTS,MEKK2 mut-MEK5,HCV NS3 hel inh
CCCCN(CC)CCCNC(=S)Nc1ccc2nc3n(c(=O)c2c1)CCCCC3,8.5,98.0,56.0*,94.0,-1.0,-8.5
O=C(CNC(=O)c1ccc(Cl)cc1)OCCCOC(=O)CNC(=O)c1ccc(Cl)cc1,-31.9,104.0,-3.4,101.0,3.0,-11.4
CCCN(CCC)CCCNC(=S)Nc1ccc2nc(N3CCCC3)cc(C)c2c1,43.2*,156.0*,59.4*,106.0,43.0,0.9
CCSc1nc(N2CCOCC2)c2c(c1C#N)CC(C)(C)N(C)C2,2.3,103.0,30.0,102.0,4.0,3.3
O=C(N/N=C/c1ccc[nH]1)c1sc2ccccc2c1Cl,-3.5,104.0,69.4*,110.0,6.0,5.9
COc1ccccc1NC(=S)N(Cc1ccc(C)cc1)Cc1ccccn1,-12.1,98.0,54.6*,103.0,-3.0,-12.7
COc1ccc(Oc2ccc(-c3ccn[nH]3)cc2)cc1,-10.4,82.0,14.6,88.0,-10.0,-5.5
O=C(CCc1nc2ccccc2c(=O)[nH]1)N1CCN(C/C=C/c2ccccc2)CC1,-18.3,120.0,81.7*,114.0,5.0,-7.3
Cc1ccccc1-c1nc(CN2CCCC(C(=O)NCCCN3CCOCC3)C2)c(C)o1 (configuration not stated),16.0,/,66.5*,/,/,-13.6
O=C(O)c1cccc(NC(=S)NC(NC(=O)c2cccc([N+](=O)[O-])c2)C(Cl)(Cl)Cl)c1 (configuration not stated),-23.1,104.0,37.3,110.0,7.0,9.8
C[n+]1ccc(/C=C/c2c[nH]c3ccc(F)cc23)cc1,29.5,106.0,?,100.0,-4.0,-7.8
COc1ccccc1C(=O)NC(=S)Nc1ccccc1N1CCCC1,-13.6,110.0,14.5,106.0,7.0,-5.6
CCN1CCN(CCOc2cccc(Cl)c2Cl)CC1,13.1,99.0,77.6*,95.0,1.0,-5.4
CC(=O)Nc1ccc(NC(=O)Cc2sc(-c3cccnc3)nc2-c2ccc(C)cc2)cc1,-6.3,106.0,69.5*,113.0,0.0,0.8
N#CCCN1CCN(Cn2c3ccccc3c3ccccc32)CC1,-4.9,99.0,8.7,98.0,-1.0,1.9
Cc1cccc(-c2nc(CS(=O)CC(=O)N3CC(C)CC(C)C3)c(C)o2)c1 (configuration not stated),-50.0,98.0,10.8,100.0,0.0,-4.8
COc1ccccc1/C=C1\SC(=S)N(CCC(=O)Nc2nnc(C)s2)C1=O,-1.6,99.0,-8.5,100.0,3.0,-0.5
CCOc1ccc(CN2CCN(Cc3cccn3-c3cccnc3)CC2CCO)cc1 (configuration not stated),-3.5,95.0,59.9*,101.0,-3.0,2.4
COc1ccc(NC(=O)CN(c2ccc(F)cc2)S(=O)(=O)c2ccccc2)c(OC)c1,-27.9,102.0,-4.5,105.0,6.0,-10.8
COC(=O)c1cc(C)sc1NC(=O)CSc1ncccn1,-19.2,111.0,-4.3,106.0,10.0,-0.8
CCN(CC)CCN(C(=O)c1ccc2c(c1)CCCC2)c1nc2ccc(C)cc2s1,24.2,148.0*,19.1,108.0,31.0*,-29.1
O=C(CSc1ccccc1C(=O)O)NC1CCCCCC1,-1.6,91.0,-17.0,91.0,-11.0,-1.2
S=C(Nc1ccc(Br)cc1Cl)N1CCN(c2ccccn2)CC1,-13.2,102.0,-24.7,102.0,2.0,8.4
CC(C)(C)C(=O)NC(=S)NNC(=O)c1sc2ccccc2c1Cl,-5.7,96.0,42.7,105.0,-1.0,11.7
CCC(C)(C)n1nnnc1C(c1cc2ccc(OC)cc2[nH]c1=O)N1CCc2ccccc2C1 (configuration not stated),-6.3,84.0,55.5*,83.0,-7.0,-4.0
SMILES,FID counter,MEKK2 WT-MEK5,T cruzi repl,MEKK3 PB1 HTS,MEKK2 mut-MEK5,HCV NS3 hel inh
Cc1cccc(NS(=O)(=O)c2c(C)nc3scc(C)n3c2=O)c1,-17.8,98.0,-12.9,97.0,-5.0,20.7
CCOC(=O)c1c(S(=O)(=O)NCC(=O)Nc2cc(C)ccc2OC)c(C)n(C)c1C,-41.5,98.0,-1.1,96.0,-5.0,-10.3
c1ccc(Cn2nnc3c(NCC4CCCO4)nc(C4CC4)nc32)cc1 (configuration not stated),-26.2,92.0,14.7,94.0,-13.0,-5.4
COc1ccc2c(c1)sc(=N)n2C,0.5,101.0,72.0*,105.0,-5.0,-0.8
Cc1ccccc1NC(=O)NC(N)=O,-0.6,-4.0*,-12.2,99.0,2.0,-2.4
CCC1Oc2ccc(C)cc2N(CC(=O)N(Cc2ccncc2)Cc2ccco2)C1=O (configuration not stated),-26.9,97.0,19.1,98.0,-4.0,8.7
O=C(C1=C[C@H](C2CCCCC2)C[C@H](OCCCCO)O1)N1CCN(Cc2ccc3c(c2)OCO3)CC1,-26.9,110.0,56.2*,107.0,13.0,-18.8
O=C(CC(Sc1ccc(Br)cc1)C(=O)O)c1ccc(Br)cc1 (configuration not stated),-15.5,103.0,54.8*,100.0,3.0,2.5
Cc1ccc2nc(Cl)c(/C=N/n3c(C)nnc3C)cc2c1,-14.1,82.0,-9.7,88.0,-12.0,8.2
CCOc1ccc(NC(=O)CN(C)C(=O)CCCc2nc3ccccc3c(=O)[nH]2)cc1OCC,/,/,-14.3,/,/,/
Cn1c(CN2CCCC(C(=O)c3ccc4c(c3)OCO4)C2)nc2ccccc21 (configuration not stated),-9.3,100.0,72.7*,104.0,1.0,-4.7
CCC1Oc2ccc(C)cc2N(CC(=O)N(Cc2cccnc2)Cc2cccc(F)c2)C1=O (configuration not stated),-31.6,95.0,59.5*,91.0,-3.0,-0.2
NS(=O)(=O)c1ccc(CCNCc2cc(Br)ccc2OCc2ccccc2F)cc1,23.9,133.0,-29.3,95.0,21.0,-57.8
CCOC(=O)C1=C(N)Oc2ccc3ccccc3c2C1c1cccnc1 (configuration not stated),-15.6,96.0,56.9*,103.0,-2.0,-11.6
FC(F)Sc1ccc(N=C2NN=C(c3ccc4c(c3)OCCO4)CS2)cc1,-1.1,103.0,69.2*,101.0,-1.0,-0.8
Cc1cc2ccccc2n1CCNC(=O)C1CC1,-10.0,89.0,5.3,99.0,0.0,-20.5
CNC(=O)c1nnsc1S(=O)(=O)c1ccc(Cl)cc1,7.0,104.0,59.6*,111.0,-1.0,-12.7
COc1cccc2sc(=NC(=O)CS(=O)(=O)c3ccc(F)cc3)n(C)c12,/,/,54.9*,/,/,/
CCOC(=O)C1=C(N)Oc2ccc3ccccc3c2C1c1cccc(O)c1 (configuration not stated),-20.1,98.0,20.3,98.0,0.0,-43.5
NC(=O)c1sc2nnc(-c3ccccc3)c(-c3ccccc3)c2c1N,-5.2,96.0,/,87.0,-21.0,1.1
